Results of several laboratories.
≈ marks a conversion by molar mass, not a printed value.

Cn1cnc2nc(NCc3ccc(Cl)c(Cl)c3)[nH]c(=O)c21 — MIC (Lactobacillus acidophilus; microbial growth, agar dilution; 48 h): 8 µg/mL (≈ 24.7 µM)
CCCCCCNC(=S)Nc1cccc(-c2cc(C(=O)OC)no2)c1 — MIC (Escherichia coli; microbial growth, broth dilution; ATCC25922): > 64 µg/mL
CN[C@H](CC(C)C)C(=O)N[C@H]1C(=O)N[C@@H](CC(N)=O)C(=O)N[C@H]2C(=O)N[C@H]3C(=O)N[C@H](C(=O)N[C@H](C(=O)O)c4cc(O)cc(O)c4-c4cc3ccc4O)[C@H](O)c3ccc(c(Cl)c3)Oc3cc2cc(c3O[C@@H]2O[C@H](CO)[C@@H](O)[C@H](O)[C@H]2O[C@H]2C[C@](C)(N)[C@H](O)[C@H](C)O2)Oc2ccc(cc2Cl)[C@H]1O — MBC (Staphylococcus aureus; microbial killing, broth dilution; NRS107): 1 µM (≈ 1.45 µg/mL)
COC(=O)c1cc(-c2cccc(NC(=O)Nc3ccc(Cl)c(Cl)c3)c2)on1 — MIC (Escherichia coli; microbial growth, broth dilution; ATCC25922): > 64 µg/mL
Clc1ccc(-c2nc3ccccc3n2Cc2ccccc2)cc1 — MIC (Staphylococcus aureus; microbial growth, broth dilution; ATCC43300 MRSA; drug-resistant strain): 256 µg/mL (≈ 803 µM)
Cc1ccc2[nH]c3c(c2c1)CCCC3NCCc1ccc(Br)cc1 (stereo not shown) — MIC (Micrococcus luteus; microbial growth, broth dilution; DSM1790): 2 µg/mL (≈ 5.22 µM)
Cc1ccc2nc(-c3cc(Br)ccc3O)[nH]c2c1 — MIC (Staphylococcus aureus; microbial growth, broth dilution; ATCC43300 MRSA; drug-resistant strain): 128 µg/mL (≈ 422 µM)
O=C(O)c1cn(C2CC2)c2cc(N3CCNCC3)c(F)cc2c1=O — MBC (Staphylococcus aureus; microbial killing): 19 µM (≈ 6.3 µg/mL)
COC(=O)c1cc(-c2cccc(NC(=S)Nc3ccc(OC)cc3)c2)on1 — MIC (Escherichia coli; microbial growth, broth dilution; ATCC25922): > 64 µg/mL
Cc1ccc2nc(-c3ccc([N+](=O)[O-])cc3)n(Cc3ccccc3Cl)c2c1 — MIC (Staphylococcus aureus; microbial growth, broth dilution; ATCC43300 MRSA; drug-resistant strain): 64 µg/mL (≈ 169 µM)
